# Assay outcomes as filed in PubChem.
# PAFAH2 inh: PAFAH2 (human) inhibition. inhibition, % at 3.39 µM. 0.99% of 340,000 active. AID 492956. Q99487. recombinant PAFAH2, FP-rhodamine activity probe, fluorescence polarization;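 active = inhibition above the mean over all tested compounds plus 3 SD, cut at about 30% in these data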;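 also: inhibitors block probe labeling of enzyme so polarization drops; 0% = enzyme with DMSO and 100% = wells lacking PAFAH2 protein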
# mABHD4 FP: inhibitors of mouse ABHD4; Q8VD66; purified mABHD4, FP-Rh probe fluorescence polarization; inhibition, % at 8.92 µM; 0.54% of 370,000 active; AID 720543;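 active = inhibition exceeding the mean over every tested compound plus 3 SD, cut at about 30% in these data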;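 also: 0% = plate median of compound wells and 100% = S159A mutant with DMSO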
#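 Assay system: wild-type mouse ABHD4 protein; compound: single nominal dose of 8.92 µM, 0.89% DMSO final; schedule: 45 min + 60 min at 25 °C; measured by: FP readout, ex 525 nm / em 598 nm; evaluation: % inhibition of FP-Rh probe binding versus controls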
# PAFAH1B3 FP inh: blocks human PAF acetylhydrolase 1B catalytic subunit 3. Q15102. recombinant PAFAH1B3, FP-rhodamine probe, fluorescence polarization. inhibition, % at 3.39 µM. 0.28% of 340,000 active;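 active = inhibition above the screen-wide average of all tested compounds plus 3 SD, cut at about 25% in these data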;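 also: 0% = enzyme with DMSO only and 100% = wells lacking PAFAH1B3 protein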
# Target sequence (Q15102 whole entry, looked up): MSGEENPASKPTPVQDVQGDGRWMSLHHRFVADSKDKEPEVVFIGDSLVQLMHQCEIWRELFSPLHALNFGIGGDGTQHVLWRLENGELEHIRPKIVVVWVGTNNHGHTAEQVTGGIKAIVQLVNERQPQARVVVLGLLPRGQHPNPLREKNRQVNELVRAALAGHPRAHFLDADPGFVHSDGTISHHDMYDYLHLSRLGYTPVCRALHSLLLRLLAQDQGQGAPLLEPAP
# PAFAH1B2 FP inh: blocks human PAF acetylhydrolase 1b catalytic subunit 2; 1.2% of 340,000 active; recombinant PAFAH1B2, FP-rhodamine activity probe, fluorescence polarization; inhibition, % at 3.39 µM; P68402;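 active = inhibition above the mean of all tested compounds plus 3 SD, cut at about 24% in these data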;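 also: 0% = enzyme with DMSO and 100% = wells lacking PAFAH1B2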
# Target sequence (P68402 whole entry, looked up): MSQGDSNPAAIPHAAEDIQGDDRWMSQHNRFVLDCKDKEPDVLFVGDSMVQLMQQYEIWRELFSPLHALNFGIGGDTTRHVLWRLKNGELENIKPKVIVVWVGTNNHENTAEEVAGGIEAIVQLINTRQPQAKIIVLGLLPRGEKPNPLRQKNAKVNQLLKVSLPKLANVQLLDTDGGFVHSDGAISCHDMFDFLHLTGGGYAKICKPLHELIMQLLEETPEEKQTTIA
# pPAFAH inh: pPAFAH (human) enzyme inhibition; Q13093; recombinant pPAFAH, FP-rhodamine probe fluorescence polarization; inhibition, % at 3.39 µM; 1.5% of 330,000 active; AID 463082;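 active = inhibition above the mean inhibition across the screen plus 3 SD, cut at about 25% in these data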;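 also: inhibitors block binding of the rhodamine activity-based probe so polarization drops; 0% = enzyme with DMSO and 100% = wells lacking pPAFAH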
# HTRA1 inh: HTRA1 (human) protease inhibition; Q92743; recombinant HTRA1, FP-rhodamine activity-based probe, fluorescence polarization; inhibition, % at 5.96 µM; 0.5% of 340,000 active; in the data active = inhibition above about 36%;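 also: 0% = enzyme with DMSO and 100% = wells lacking enzyme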
# Numbers without * were called inactive; / = no result shown. A selection: hits, their analogues and other compounds. The true share with any hit is near 2.8%.
SMILES,PAFAH2 inh,mABHD4 FP,PAFAH1B3 FP inh,PAFAH1B2 FP inh,pPAFAH inh,HTRA1 inh
O=S1(=O)c2ccc(N3CCSCC3)cc2Oc2ccccc2CN1Cc1cn(Cc2cccc(F)c2)nn1,/,1.7,/,/,/,/
CSc1ccccc1NC(=O)COC(=O)c1ccc(-n2nc(C)cc2C)cc1,58.8*,-7.2,7.4,5.2,25.3*,-11.8
N#CC12COC3(CCCCC3C1(C#N)C#N)OC2=N (stereo not drawn),37.7*,24.2,34.8*,20.4,5.5,20.8
Cc1nc2ccc(S(=O)(=O)NCC(=O)N(C)Cc3ccc(F)cc3)cc2s1,/,1.5,/,/,/,/
O=C(NCCC1=CCCCC1)c1ccc(Cl)c(S(=O)(=O)Nc2ccccc2)c1,11.2,-19.2,-8.3,27.9*,16.0,-38.6
O=C(NCC(c1ccco1)N1CCCC1)c1cccc(NS(=O)(=O)c2ccc(Br)cc2)c1 (stereo not drawn),4.9,0.8,8.3,13.8,1.6,-0.2
CCN(CC)C(=O)[C@H]1CC(CC(=O)NC/C=C(\C)CCC=C(C)C)C(=O)N2CCc3c([nH]c4ccc(OC)cc34)[C@]12C (stereo partly drawn),6.4,2.8,7.5,0.1,26.5*,-11.7
COc1ccc(NS(=O)(=O)c2ccc(O)c(C(=O)OCC(=O)Nc3ccc4c(c3)OCCO4)c2)cc1,10.3,5.8,2.5,10.4,32.1*,-9.2
Cc1ccc(S(=O)(=O)Nc2nc(C)c(C(=O)Nc3ccccc3)s2)cc1,2.7,5.8,7.4,4.7,-1.4,-12.1
Cc1ccc(NC(=O)OCCN2CCN(S(=O)(=O)c3ccc(C)cc3)CCC2=O)cc1,2.8,5.2,9.0,28.7*,10.9,3.1
O=C1[C@H](Cc2ccccc2)NCC=CC[C@H](c2ccc(Cl)cc2)N1Cc1ccc(Cl)cc1,-3.6,6.2,7.0,7.0,/,-42.0
Cc1c2cnn(CC(=O)Nc3c(F)c(F)cc(F)c3F)c(=O)c2c(C)n1Cc1ccccc1F,21.5,-20.3,-6.5,-2.9,26.8*,-17.9
Cc1nnc(SCC(=O)Nc2nc(-c3ccc(F)cc3)cs2)[nH]c1=O,2.5,6.3,5.1,29.9*,6.2,-1.0
O=C1CC(c2cccc(Br)c2)c2cc3c(cc2N1)CCC3 (stereo not drawn),1.0,-12.3,4.4,4.6,28.0*,-45.2
NC(=O)Nc1ccc(Oc2c(F)c(F)c(F)c(F)c2F)cc1,3.9,-2.7,7.9,1.5,29.3*,-3.6
CC1(C)CC(=O)C(C=Nc2cccnc2/N=C/C2=C(O)CC(C)(C)CC2=O)=C(O)C1,4.5,7.0,12.4,1.6,6.3,2.5
COc1ccc(Cn2cc(COC(=O)N3CCOCC3)nn2)cc1,/,2.1,/,/,/,/
Cc1ccc(C2C3CN(C(C)C)CC=C3C(C#N)=C(N)C2(C#N)C#N)cc1 (stereo not drawn),8.9,33.9*,9.7,6.4,18.4,2.7
COc1cc2c(cc1OC)[N+]([O-])=C(c1ccccc1)C2=O,/,6.6,/,/,/,/
O=C(CCN1C(=O)/C(=C/c2ccccc2)SC1=S)NC1CCS(=O)(=O)C1 (stereo not drawn),11.1,-4.4,3.0,4.7,2.2,-1.4
COC(=O)[C@@]12CCCCC3=C1N(CCC3)C(=O)[C@H]2CC(=O)NCCCN1CCCC1=O,/,0.6,/,/,/,/
O=C(Cc1ccccc1)NCC1COc2ccccc2O1 (stereo not drawn),4.6,4.0,8.0,3.9,1.4,-2.7
COc1ccccc1CNC(=O)COC(=O)c1ccc(S(=O)(=O)N2CCCCC2)cc1,10.5,4.8,16.9,2.4,5.5,5.5
O=C(O)CSc1cc(NS(=O)(=O)c2ccc(Cl)cc2)c2ccccc2c1O,35.6*,39.2*,52.5*,51.3*,12.1,23.1
O=C(COC(=O)c1ncc(Cl)c(Cl)c1Cl)Nc1ccccc1OC(F)F,1.4,0.3,9.0,2.9,25.4*,-3.7
SMILES,PAFAH2 inh,mABHD4 FP,PAFAH1B3 FP inh,PAFAH1B2 FP inh,pPAFAH inh,HTRA1 inh
COC(=O)[C@]12C[C@H](CC(=O)NCCc3ccccc3OC)C(=O)N(Cc3ccc4c(c3)OCO4)C1=C[C@H](C(C)C)O[C@@H]2C1CC1,/,-8.0,/,/,/,/
COc1ccc(C(=O)CSc2nnc(-c3ccc(C(C)(C)C)cc3)n2C)cc1,/,4.2,/,/,/,/
Nc1nc(NCC(=O)O)nc(NCc2ccccc2)c1[N+](=O)[O-],-1.1,-2.3,10.4,27.7*,4.3,-0.2
COc1ccc(NS(=O)(=O)c2ccc3oc(Nc4ccc5c(c4)OCCO5)nc3c2)cc1,2.9,-18.6,12.3,11.8,26.1*,-20.4
CC(=NNC(=O)c1ccncc1)c1ccccc1O,-1.8,-0.2,9.7,3.6,/,9.0
NS(=O)(=O)c1ccc(CCNc2ncnc3c2c(-c2ccccc2)cn3-c2ccc(F)cc2)cc1,10.3,-29.9,4.0,1.5,26.8*,-33.3
CCc1n[nH]c(=S)n1/N=C/c1ccc(N(C)c2ccccc2)cc1,-0.9,5.5,11.4,-6.2,25.6*,-2.8
O=C(CN1CCCCC1)NCC1(c2ccccc2)CCCC1,-1.9,3.0,1.7,28.9*,3.6,0.8
COc1ccc(Nc2nc(-c3ccc4c(c3)NC(=O)CO4)cs2)cc1,2.6,28.5,5.6,-2.4,30.2*,31.2
COc1ccc(S[C@]2(C(=O)N3CCCC3)CC(=O)N(c3ccc4c(ccn4C)c3)[C@@H]2c2ccc(OC)cc2)cc1,/,9.6,/,/,/,/
N#Cc1c(N2CCCC2)nc(N)c2c(N)nc(N3CCCC3)cc12,59.2*,-2.0,62.8*,41.5*,16.0,22.9
C[C@H](O)[C@@H]1CN2CCc3c([nH]c4c(-c5ccccc5)cccc34)[C@@H]2C[C@@H]1N(C)C(=O)c1ccco1,/,4.8,/,/,/,/
CCCCCN1CCCCC(NC(=O)C2CCCCC2)C1=O (stereo not drawn),/,3.6,/,/,/,/
CCN(CC)CC(=O)NCC1(c2ccccc2)CCCC1,0.9,-2.0,0.8,25.8*,1.9,4.1
COC(=O)[C@]12C[C@H](CC(=O)N3CCSCC3)C(=O)N(CCC3=CCCCC3)C1=C[C@H](C(C)C)O[C@@H]2C1CC1,/,-4.6,/,/,/,/
Cc1nc2ccc(NC(=O)c3cc(Cl)ccc3F)cc2c(=O)[nH]1,/,-6.6,/,/,/,/
CCC1OC23CCCCC2C(C#N)(C(=N)O3)C1(C#N)C#N (stereo not drawn),47.5*,15.1,32.7*,33.5*,9.4,28.2
O=C(CSc1nccc(=O)[nH]1)Nc1cccc(S(=O)(=O)N2CCOCC2)c1,2.2,-4.6,7.7,2.0,29.9*,0.7
CCC(C)c1ccc(C(C)NC(=S)NCc2ccc(F)cc2)cc1 (stereo not drawn),-2.0,-31.7,-5.4,24.4*,-1.2,-32.3
Cc1ccc(-n2c(Cc3cccs3)nnc2SCC(=O)Nc2ccc(OCc3ccccc3)cc2)cc1,/,-22.0,/,/,/,/
C=C(C)CSc1nc2sc(C)c(C)c2c(=O)n1C,/,6.0,/,/,/,/
O=C1CS/C(=C\S(=O)(=O)c2ccc(Cl)cc2)N1,1.4,9.9,-3.0,24.8*,4.2,-3.7
